Results from different studies.
Compare with care: the assays were run in different laboratories. ≈ marks a conversion by molar mass, not a printed value.

SMILES	organism	assay	system	conditions	quantity	value
O=C(O)CN1C(=O)/C(=C/c2ccc(-c3ccc(N(c4ccccc4)c4ccccc4)cc3)c3ccccc23)SC1=S	Bacillus subtilis	microbial killing, broth dilution	ATCC6633	–	MBC	1000 µg/mL (≈ 1750 µM)
Cc1c(NN=C2SC(C(C#N)=Cc3ccccc3)=NC2=O)c(=O)n(-c2ccccc2)n1C	Bacillus subtilis	microbial growth, well diffusion	–	100000 µg/mL	inhibition zone	17 mm
C[C@@H]1[C@H](O)[C@@H](C)/C=C/C=C/C=C/C=C/C=C/C=C/C=C/[C@H](O[C@@H]2O[C@H](C)[C@@H](O)[C@H](N)[C@@H]2O)C[C@@H]2O[C@](O)(C[C@@H](O)C[C@@H](O)[C@H](O)CC[C@@H](O)C[C@@H](O)CC(=O)O[C@H]1C)C[C@H](O)[C@H]2C(=O)O	Cryptococcus neoformans	microbial growth, broth dilution	ATCC90113	–	IC50	0.24 µg/mL
O=C(O)c1nc2ccccc2c(=O)n1Cc1cn(-c2ccccc2[N+](=O)[O-])nn1	Nakaseomyces glabratus	microbial growth, broth dilution	ATCC90030	24 h	IC50	487 µg/mL
CCCCCCC/C=C/C(=O)N1C(=O)/C(=C(\O)c2ccccc2)C(=O)C1CC(C)C (stereo not drawn)	Proteus vulgaris	microbial growth	ATCC33420	–	MIC	> 200 µg/mL
O=C(O)c1nc2ccccc2c(=O)n1Cc1cn(-c2ccccc2F)nn1	Nakaseomyces glabratus	microbial growth, broth dilution	ATCC90030	24 h	IC50	174 µg/mL
N=C(NCCCCCCNC(=N)NC(=N)Nc1ccc(Cl)cc1)NC(=N)Nc1ccc(Cl)cc1	Acanthamoeba polyphaga	parasite growth, resazurin	–	96 h	IC50	9.41 µM
O=C(O)c1nc2ccccc2c(=O)n1Cc1cn(-c2ccc(F)cc2)nn1	Nakaseomyces glabratus	microbial growth, broth dilution	ATCC90030	24 h	IC50	422 µg/mL
CCCCCCC/C=C/C(=O)N1C(=O)/C(=C(\O)c2ccncc2)C(=O)C1CC(C)C (stereo not drawn)	Proteus vulgaris	microbial growth	ATCC33420	–	MIC	> 200 µg/mL
O=C(O)c1nc2ccccc2c(=O)n1Cc1cn(-c2cccc(Cl)c2)nn1	Nakaseomyces glabratus	microbial growth, broth dilution	ATCC90030	24 h	IC50	278 µg/mL
Cc1c(NN=C2SC(C(C#N)=Cc3ccc(Cl)cc3)=NC2=O)c(=O)n(-c2ccccc2)n1C	Bacillus subtilis	microbial growth, well diffusion	–	100000 µg/mL	inhibition zone	17 mm
C/C(O)=C1\C(=O)C(CC(C)C)N(C(=O)C=Cc2ccccc2)C1=O (stereo not drawn)	Proteus vulgaris	microbial growth	ATCC33420	–	MIC	> 200 µg/mL
O=C1NC(=S)N/C1=C\c1ccc(-c2ccc(N(c3ccccc3)c3ccccc3)cc2)c2ccccc12	Bacillus subtilis	microbial killing, broth dilution	ATCC6633	–	MBC	> 1000 µg/mL
C[C@@H](c1ncncc1F)[C@](O)(Cn1cncn1)c1ccc(F)cc1F	Acanthamoeba polyphaga	parasite growth, resazurin	–	96 h	IC50	28.9 µM
C[C@@H]1[C@H](O)[C@@H](C)/C=C/C=C/C=C/C=C/C=C/C=C/C=C/[C@H](O[C@@H]2O[C@H](C)[C@@H](O)[C@H](N)[C@@H]2O)C[C@@H]2O[C@](O)(C[C@@H](O)C[C@@H](O)[C@H](O)CC[C@@H](O)C[C@@H](O)CC(=O)O[C@H]1C)C[C@H](O)[C@H]2C(=O)O	Cryptococcus neoformans	microbial growth	ATCC90113	–	IC50	0.26 µM
Cc1ccccc1-n1cc(Cn2c(C(=O)O)nc3ccccc3c2=O)nn1	Nakaseomyces glabratus	microbial growth, broth dilution	ATCC90030	24 h	IC50	358 µg/mL
Cc1c(NC(=O)CC2=NC(=O)CS2)c(=O)n(-c2ccccc2)n1C	Bacillus subtilis	microbial killing, broth dilution	–	–	MBC	2 µg/mL (≈ 5.81 µM)
CCOC(=O)c1nc2ccccc2c(=O)n1Cc1cn(-c2ccccc2OC)nn1	Nakaseomyces glabratus	microbial growth, broth dilution	ATCC90030	24 h	IC50	81.8 µg/mL
Cc1ccc(-c2nn(-c3ccccc3)cc2C=c2sc(=CC#N)[nH]c2=O)cc1	Bacillus subtilis	microbial growth, well diffusion	–	100000 µg/mL	inhibition zone	12 mm
O=C(O)c1nc2ccccc2c(=O)n1Cc1cn(-c2ccc([N+](=O)[O-])cc2)nn1	Nakaseomyces glabratus	microbial growth, broth dilution	ATCC90030	24 h	IC50	432 µg/mL
O=C(O)c1cn(C2CC2)c2cc(N3CCNCC3)c(F)cc2c1=O	Bacillus subtilis	microbial killing, broth dilution	–	–	MBC	0.5 µg/mL (≈ 1.51 µM)
